Calls of active or inactive are those of the source. The rule behind the calls is not given here.
Legend:
CCRF-CEM = assay: Cytotoxicity against human CCRF-CEM cells assessed as growth inhibition after 72 hrs by MTT assay; assay type: functional
Outline: (§1)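 Five-dose MTT growth assay, compounds predissolved in DMSO, 72 h exposure at 37 C. Cells kept in RPMI-1640 or DMEM, 37 C, 5% CO2, passage 3-6. MTT (1 mg/mL in PBS) added for 4 h, formazan dissolved in DMSO, OD 570 nm. GI50 (50% growth inhibition) by nonlinear regression. Means ± SD, at least three repeats.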

Huh-7 = assay: Cytotoxicity against human HuH7 cells assessed as growth inhibition after 72 hrs by MTT assay; assay type: functional; conditions: Huh-7, 72 h; outline: as §1
[1] = biological target: T1, Topoisomerase I (Bos taurus) (UniProt Q2HPH0); assay: Inhibition of calf thymus TOP1-mediated relaxation of supercoiled pBR322 DNA at 25 uM after 30 mins by agarose gel electrophoresis relative to camptothecin
T1 sequence (whole entry): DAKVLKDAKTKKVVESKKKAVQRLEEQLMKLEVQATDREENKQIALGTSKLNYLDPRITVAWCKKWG
Outline: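 0.5 µg supercoiled pBR322 in buffer (10 mM Tris-HCl pH 7.5, 50 mM KCl, 5 mM MgCl2, BSA, DTT) with 1 unit calf thymus TOP1, with or without compound (0.2-125 µM), 30 min at 37 C. Run on 0.8% agarose/TBE at 4.6 V/cm for 1.5 h, gel red stained. Activity graded in bands (e.g. +++ 81-120%). At least two independent repeats.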

DU-145 = assay: Cytotoxicity against human DU145 cells assessed as growth inhibition after 72 hrs by MTT assay; assay type: functional; conditions: DU-145, 72 h; outline: as §1
HCT-116 = assay: Cytotoxicity against human HCT116 cells assessed as growth inhibition after 72 hrs by MTT assay; assay type: functional; conditions: HCT-116, 72 h; outline: as §1
A549 = assay: Cytotoxicity against human A549 cells assessed as growth inhibition after 72 hrs by MTT assay; assay type: functional; conditions: A549, 72 h; outline: as §1
DNA [2] = assay: Induction of unwinding effect of Escherichia coli relaxed pBR322 DNA at 1 to 9 uM preincubated with DNA for 10 mins followed by excess calf thymus TOP1 addition and measured after 30 mins by agarose gel electrophoresis; assay type: nucleic-acid assay
Outline: (§2)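 Compound (1, 3, 9 µM) preincubated with pBR322 DNA, supercoiled or relaxed, at room temperature for 10 min. Excess TOP1 then added and incubated 30 min at 37 C. Stopped with SDS/proteinase K. Ethidium bromide (0.3-1.2 mg/L) as positive control. Run on 0.8% agarose in TBE at 4.6 V/cm for 1.5 h, stained with gel red, UV visualized.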

DNA [3] = assay: Induction of unwinding effect of Escherichia coli supercoiled pBR322 DNA at 1 to 9 uM preincubated with DNA for 10 mins followed by excess calf thymus TOP1 addition and measured after 30 mins by agarose gel electrophoresis; assay type: nucleic-acid assay; outline: as §2

Structure (SMILES) | GI50 (CCRF-CEM) [nM] | GI50 (Huh-7) [nM] | inhibition [1] [%] | GI50 (DU-145) [nM] | GI50 (HCT-116) [nM] | GI50 (A549) [nM] | Activity (DNA [2]) | Activity (DNA [3])
O=C1c2cccnc2C(=O)c2c1c(C(=O)OCCCN1CCCC1)c1c(F)cccn21 | 510 | 110 | 41 to 80 | 92 | 29 | 80 | – | –
O=C1c2cccnc2C(=O)c2c1c(C(=O)OCCN1CCCC1)c1c(Cl)cccn21 | 48200 | 2250 | < 40 | 1580 | 10200 | 5390 | – | –
O=C1c2cccnc2C(=O)c2c1c(C(=O)OCCN1CCCCC1)c1c(Cl)cccn21 | 390 | 170 | > 121 | 2520 | 310 | 120 | Active | Active
O=C1c2cccnc2C(=O)c2c1c(C(=O)OCCCN1CCOCC1)c1c(Cl)cccn21 | 68600 | 28400 | < 40 | 29100 | 19100 | 37500 | – | –
CCOC(=O)c1c2c(n3ccc(NC(=O)CCN4CCCC4)cc13)C(=O)c1ncccc1C2=O | 540 | 1800 | 41 to 80 | 700 | 1900 | 29300 | – | –
O=C1c2cccnc2C(=O)c2c1c(C(=O)OCCN1CCOCC1)c1c(Cl)cccn21 | 61300 | 30300 | 41 to 80 | 29500 | 28600 | 48600 | – | –
O=C1c2nccnc2C(=O)c2c1c(C(=O)OCCN1CCOCC1)c1ccccn21 | 1610 | 7330 | 41 to 80 | 2550 | 13200 | 8520 | – | –
CCOC(=O)c1c2c(n3ccc(NC(=O)CCN4CCCCC4)cc13)C(=O)c1ncccc1C2=O | 110 | 1150 | 81 to 120 | 3120 | 1430 | 2650 | inactive | inactive
O=C1c2cccnc2C(=O)c2c1c(C(=O)OCCCN1CCCCC1)c1c(Cl)cccn21 | 5350 | 1320 | 41 to 80 | 1730 | 5150 | 890 | – | –
CN(C)CCOC(=O)c1c2c(n3cccc(F)c13)C(=O)c1ncccc1C2=O | 1090 | 310 | 41 to 80 | 690 | 92 | 27200 | – | –
O=C1c2ncccc2C(=O)c2c1c(C(=O)OCCN1CCOCC1)c1ccccn21 | 70500 | 14200 | > 121 | 1200 | 11100 | 4520 | inactive | inactive
CCOC(=O)c1c2c(n3ccc(NC(=O)CCN(C)C)cc13)C(=O)c1ncccc1C2=O | 290 | 1650 | 41 to 80 | 2270 | 1750 | 19600 | – | –
CN1CCN(CCOC(=O)c2c3c(n4cccc(F)c24)C(=O)c2ncccc2C3=O)CC1 | 450 | 110 | 41 to 80 | 29 | 44 | 52 | – | –
CN(C)CCCOC(=O)c1c2c(n3cccc(F)c13)C(=O)c1ncccc1C2=O | 370 | 80 | 81 to 120 | 25 | 66 | 18 | Active | Active
O=C1c2cccnc2C(=O)c2c1c(C(=O)OCCN1CCOCC1)c1c(F)cccn21 | 1100 | 570 | < 40 | 230 | 110 | 130 | – | –
CCOC(=O)c1c2c(n3ccc(NC(=O)CCN4CCOCC4)cc13)C(=O)c1ncccc1C2=O | 600 | 340 | 81 to 120 | 16400 | 300 | 9680 | inactive | inactive
O=C1c2cccnc2C(=O)c2c1c(C(=O)OCCCN1CCOCC1)c1c(F)cccn21 | 490 | 130 | < 40 | 250 | 38 | 230 | – | –
CN1CCN(CCCOC(=O)c2c3c(n4cccc(F)c24)C(=O)c2ncccc2C3=O)CC1 | 320 | 42 | 41 to 80 | 73 | 44 | 21 | – | –
O=C1c2cnncc2C(=O)c2c1c(C(=O)OCCN1CCOCC1)c1ccccn21 | 1350 | 2920 | 81 to 120 | 1220 | 3430 | 860 | inactive | inactive
O=C1c2cccnc2C(=O)c2c1c(C(=O)OCCCN1CCCC1)c1c(Cl)cccn21 | 85300 | 12200 | < 40 | 8320 | 38200 | 24500 | – | –
CCOC(=O)c1c2c(n3ccccc13)C(=O)c1ncccc1C2=O | 680 | 850 | 81 to 120 | 93 | 330 | 160 | inactive | inactive

Reference: ChEMBL document CHEMBL4152240, “Synthesis, cytotoxicity and structure-activity relationship of indolizinoquinolinedione derivatives as DNA topoisomerase IB catalytic inhibitors” (2018)
